Source: ChEMBL document CHEMBL1144116, “Tanikolide, a toxic and antifungal lactone from the marine cyanobacterium Lyngbya majuscula” (J Nat Prod, 1999)
≈ marks a conversion by molar mass, not a printed value. Calls of active or inactive are those of the source. No cut-off for these calls is given here.

How the values were obtained:
[1] = tested on: Candida albicans; assay: Antifungal activity against Candida albicans ATCC 14053 at 100 ug/disk by paper disk agar plate method; format: functional
In short: (§1)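 Paper disk-agar plate diffusion with 6 mm paper disks, each loaded with 100 µg of sample. Activity is read as the diameter of the zone of inhibition around the disk.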

[2] = tested on: Pseudomonas aeruginosa; assay: Antibacterial activity against Pseudomonas aeruginosa ATCC 10145 at 100 ug/disk by paper disk agar plate method; format: functional, organism-based; in short: as §1
[3] = tested on: Escherichia coli; assay: Antibacterial activity against Escherichia coli ATCC 11775 at 100 ug/disk by paper disk agar plate method; format: functional, organism-based; in short: as §1
[4] = tested on: Salmonella enterica subsp. enterica; assay: Antibacterial activity against Salmonella choleraesuis subsp. choleraesuis ATCC 14028 at 100 ug/disk by paper disk agar plate method; format: functional, organism-based
In short: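 Standard paper sensitivity disk-agar plate method with 6 mm disks. Read-out is the diameter of the inhibition zone around the disk.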

[5] = tested on: Bacillus subtilis; assay: Antibacterial activity against Bacillus subtilis ATCC 6051 at 100 ug/disk by paper disk agar plate method; format: functional, organism-based; in short: as §1
[6] = tested on: Staphylococcus aureus; assay: Antibacterial activity against Staphylococcus aureus ATCC 12600 at 100 ug/disk by paper disk agar plate method; format: functional, organism-based; in short: as §1
[7] = Toxicity against Artemia salina after 24 hrs; format: organism-based; details: in vivo, read-out: LD50
In short: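 About 15 hatched Artemia salina in ca. 0.5 mL seawater per well with sample in 50 µL EtOH plus 4.5 mL artificial seawater (total ca. 5 mL), several concentrations, duplicate samples and controls. After 24 h at 28 °C, live and dead shrimp counted under dissecting light microscope.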

[8] = tested on: Biomphalaria glabrata; assay: Molluscicidal activity against Biomphalaria glabrata at 10 mg/mL after 24 hrs; format: functional; details: read-out: LD50 (the source's name)
In short: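 Test snails: Biomphalaria glabrata. Sample stock solutions (10 mg/mL in EtOH) diluted in 10 mL distilled H2O. Snails observed after 24 h and scored dead when no heart beat was detected by dissecting light microscopy.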

[9] = tested on: Carassius auratus; assay: Norcotic effect against Carassius auratus at 10 ug/mL after 1 hr; format: ADME, organism-based; details: in vivo
In short: (§2)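 Single goldfish (Carassius auratus) per vessel in 50 mL distilled H2O, with sample dilutions added in 50 µL EtOH. Each fish is observed for 1 h. Samples and controls are run in duplicate.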

[10] = tested on: Carassius auratus; assay: Toxicity against Carassius auratus; format: organism-based; details: in vivo; in short: as §2

SMILES | Activity [1] | Activity [2] | Activity [3] | Activity [4] | Activity [5] | Activity [6] | LC50 at 24 h [7] | LC50 [8] | Activity [9] | zone of inhibition at 100 µg/disc ([1]; read-out: IZ) | Activity [10]
CCCCCCCCC[C@@]1(CO)CC[C@@H](C)C(=O)O1 | inactive | inactive | inactive | inactive | inactive | inactive | – | – | – | – | –
CCCCCCCCCCC[C@]1(CO)CCCC(=O)O1 [TANIKOLIDE] | – | inactive | inactive | inactive | inactive | inactive | 3.6 µg/mL (≈ 12.7 µM) | 9 µg/mL (≈ 31.6 µM) | Toxic | 13 mm | Non-toxic
